# According to the EternaBench riboswitch data:
# Tested on: MS2 coat protein
# Test: apparent Kd, MS2 coat protein; higher = weaker binding; RNA-MaP array; FMN 200 µM where present
# Outline: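 Designs on Illumina sequencing-chip clusters, transcribed by stalled E. coli RNA polymerase, were exposed to SNAP-549-labelled MS2 coat protein in doubling steps from 0.7 or 1.5 nM up to 3 µM, without and then with constant ligand. The buffer held 100 mM Tris-HCl pH 7.5, 80 mM KCl, 4 mM MgCl2, BSA, DTT, yeast tRNA and Tween-20. Apparent Kd values are medians of filtered per-cluster binding-curve fits to green signal normalised to red-channel RNA signal and control-cluster median Fmax.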
# [1] = designed as: OFF switch for flavin mononucleotide, no ligand
# [2] = ligand present: flavin mononucleotide, designed as: OFF switch for flavin mononucleotide
# [3] = designed as: ON switch for flavin mononucleotide, no ligand
# [4] = ligand present: flavin mononucleotide, designed as: ON switch for flavin mononucleotide
Sequence,apparent Kd [1] [µM],apparent Kd [2] [µM],apparent Kd [3] [µM],apparent Kd [4] [µM]
GUCAGCUCGUGAGGAUAUACAACACUGCUUCGGCAGUGUAUUAUGAUCACAUGAGGAUCACCCAUGUAGAAGGCACGAGCUGAU,0.0293,0.23,,
CGGCGUUGUCGAGAGGAUAUGCGGUGAUGGACAUGAGGAUCACCCAUGUUAGCGAUAGCAUUACGGUAGAAGGCUCUACAGCUGC,,,0.065,0.017
GCACCUUUAUUUGAACCGAUACGAACAUGAGGAUCACCCAUGUAGGAUAUGCUAAAAGUUGUGUUGCAGAAGGACAUUUAGUGC,0.00936,0.00898,,
ACACAGGGAGGAUAUACAUGAGGAUCACCCAUGUAGAGUGGAUUGGGAUUGCUAUCAAGUAGAAGGCUUUAGUG,0.0561,0.122,,
AUAGAAGACUAGAAGGACCUAGCUGUAUACCGUCGAGGUAUAUAGCUAGGUAGGAUAUGGGACAUGAGGAUCACCCAUGUCUUG,,,0.00858,0.00758
AGUACUACAGGAUAUACGAGGGAGGUCCACGUGACCCUUUUACAUGAGGAUCACCCAUGUAGAAGGGUAGUACA,0.0233,0.0268,,
GGGCUCGGAGGAUAUACAUGAGGAUCACCCAUGUAGGGCUCGGGUAUUUCUGGGUCUUGUAGAAGGCUGGGUCU,0.0213,0.03,,
GCAAGAACGGGUCAGUCCCAGAUGAGAAGGGUAGGUGGCGAUGAGUACAUGAGGAUCACCCAUGUACAGGAUAUCAUCAUUGUA,0.00763,0.00866,,
UUCGGCGCAGGAUAUGCGGUUCUGUGUUGAAUCGGCGCGGGACAUGAGGAUCACCCAUGUAGAAGGGUGUUGGG,0.361,0.287,,
CUAGCAUACCGAGGAUAUUCAUAUAAUAAAUAAACAUGAGGAUCACCCAUGUGGCGAAAGCCUAGGGAGAAGGCGGAAUGCUAA,,,0.185,0.0248
GGUCUGAUAUGAGGAUAUGCUCAGGAAUACUGAGCAGAAGGCAUGUGAAUACAUGAGGAUCACCCAUGUGAUCAAUACAGACCA,,,0.14,0.026
UGUGUUGCGCAGGAUAUGCUGGACAUGAGAGCUGCAGAAGGGCGAACAUGAGGAUCACCCAUGUUUUCCUCGGC,0.0141,0.0146,,
UGCUGACGAGGAUAUACAUGAGGAUCACCCAUGUUGGUCAAGCGACGAUAGUCGCAAUGUAGAAGGCGUCAGCU,0.483,0.208,,
UGUCGCAGCAGAGGAUAUUACAUGAGGAUCACCCAUGUAUGAACCAAUAGCUGGAAACAGCAAUGUAAGAAGGCUGCUCCGACA,0.0117,0.128,,
AUCAGCUGGUCAGGAUAUACAUCACUGCUUCGGCAGUGUAUUAAGAUCACAUGAGGAUCACCCAUGUAGAAGGGACCAGCUGAU,0.0303,0.341,,
GGUAUCUCCAGUGAGGAUAUGCGGCGUAGAACAUGAGGAUCACCCAUGUCCUUCGAAUGGGUUACGCAGAAGGCACUACGGUACC,,,0.0366,0.0166
GCUCUACAUGAGGAUCACCCAUGUCCAUCCGCACGAGGAUAUGCAUGGGCGAAAGCUGGUGCAGAAGGCGUGGGAC,,,0.19,0.0988
UAUAUAUAGGCAGGAUAUACAUGAAUAUAUAUAAUAUAAUAUAAUGUAACAUGAGGAUCACCCAUGUAGAAGGGCCAAUAUAUA,0.0306,0.0599,,
UCGUGCCGGGUCACGAUUGACCCACAUGAGGAUCACCCAUGUAGAAGGACCAGCGUCGGCCCUUGGUAGGAUAUACAUGAGCUC,0.0948,0.114,,
AGUAGAUCAGGAUAUACGUGAAAGGUCAAAGUGUCACUACUACAUGAGGAUCACCCAUGUAGAAGGGAUCUACA,0.0164,0.0293,,
UUAUUUAUGUAAGGAUAUCGAUUAUAUACACAUCCUACAUGAGGAUCACCCAUGUUUUAUUUUUUCGAGAAGGUACAUUGUCGG,,,0.0517,0.0474
AGCUGUGGCCGAGGAUAUCACGAACCAUGGAAAACCAUGGAAAUUCUACAUGAGGAUCACCCAUGUGAGAAGGCGGUCUCAGCA,0.0181,0.0172,,
AGGCAGCAAGGAUAUACAUAAUUCCUACAAGUCAGCAUAGGACAUGAGGAUCACCCAUGUAGAAGGUGCAAAGA,0.0241,0.0463,,
